Test results from ChEMBL document CHEMBL4359813, “Synthesis and antimycobacterial activity of imidazo[1,2-b][1,2,4,5]tetrazines” (2019).
Converted amounts (≈) assume the structure as drawn. The source made the active and inactive calls. The rule behind the calls is not given here.

What was measured:
[1] = tested on: Mycolicibacterium smegmatis MC2 155; assay: Inhibition of STPK in Mycobacterium smegmatis MC2 155 expressing aminoglycoside phophotransferase-8 assessed as growth inhibition at 50 nmol/disk after 18 hrs in presence of kanamycin by paper disk method
[2] = tested on: Mycobacterium tuberculosis; assay: Antimycobacterial activity against Mycobacterium tuberculosis H37Rv in liquid medium; format: functional
Procedure, shortened: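 M. tuberculosis H37Rv; MIC determined in liquid medium on the automated Bactec MGIT 960 system.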

[3] = tested on: Mycolicibacterium smegmatis; assay: Antimycobacterial activity against Mycobacterium smegmatis MC2 155 in liquid medium after 48 hrs by two-fold serial dilution method; format: functional; settings: MC2 155, 48 h
Procedure, shortened: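 M. smegmatis mc2 155 grown overnight in Lemco-Tw broth, diluted 1:200 in fresh broth. […] Top wells could carry 4% DMSO. Incubated 48 h at 37 °C with shaking at 250 rpm. MIC is the lowest concentration with no visible growth.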

[4] = tested on: Mycolicibacterium smegmatis; assay: Antimycobacterial activity against Mycobacterium smegmatis MC2 155 in solid medium by two-fold serial dilution method; format: functional
Procedure, shortened: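 M290 soybean-casein agar plates carried two-fold compound dilutions, 8–64 or 8–128 µg/ml, some with extra 20 or 25 µg/ml plates.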

[5] = tested on: Mycolicibacterium smegmatis; assay: Antimycobacterial activity against Mycobacterium smegmatis atR9 in liquid medium after 48 hrs by two-fold serial dilution method; format: functional; settings: atR9, 48 h
Procedure, shortened: (§1)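 M. smegmatis resistant mutants were isolated on M290 agar containing 3.5-4× MIC of the test compound at 30°C and resistance was reconfirmed. MIC was then run in Lemco-Tw broth (Tween-80 0.05%). An overnight culture was diluted 1:200, and two-fold serial dilutions in DMSO were added. Plates were incubated at 37°C and 250 rpm for 48 h. MIC was read as the lowest concentration with no visible growth.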

[6] = tested on: Mycolicibacterium smegmatis; assay: Antimycobacterial activity against Mycobacterium smegmatis atR14 in liquid medium after 48 hrs by two-fold serial dilution method; format: functional; settings: atR14, 48 h; procedure, shortened: as §1
[7] = tested on: Mycolicibacterium smegmatis; assay: Antimycobacterial activity against Mycobacterium smegmatis atR17 in liquid medium after 48 hrs by two-fold serial dilution method; format: functional; settings: atR17, 48 h; procedure, shortened: as §1
[8] = tested on: Mycolicibacterium smegmatis; assay: Antimycobacterial activity against Mycobacterium smegmatis atR19 in liquid medium after 48 hrs by two-fold serial dilution method; format: functional; settings: atR19, 48 h; procedure, shortened: as §1
[9] = tested on: Mycolicibacterium smegmatis; assay: Antimycobacterial activity against Mycobacterium smegmatis atR1 in liquid medium after 48 hrs by two-fold serial dilution method; format: functional; settings: atR1, 48 h; procedure, shortened: as §1
[10] = tested on: Mycolicibacterium smegmatis; assay: Antimycobacterial activity against Mycobacterium smegmatis atR8 in liquid medium after 48 hrs by two-fold serial dilution method; format: functional; settings: atR8, 48 h; procedure, shortened: as §1
[11] = tested on: Mycolicibacterium smegmatis; assay: Antimycobacterial activity against Mycobacterium smegmatis atR10 in liquid medium after 48 hrs by two-fold serial dilution method; format: functional; settings: atR10, 48 h; procedure, shortened: as §1
[12] = tested on: Mycolicibacterium smegmatis; assay: Antimycobacterial activity against Mycobacterium smegmatis atR11 in liquid medium after 48 hrs by two-fold serial dilution method; format: functional; settings: atR11, 48 h; procedure, shortened: as §1
[13] = tested on: Mycolicibacterium smegmatis; assay: Antimycobacterial activity against Mycobacterium smegmatis atR33 in liquid medium after 48 hrs by two-fold serial dilution method; format: functional; settings: atR33, 48 h; procedure, shortened: as §1
[14] = tested on: Mycolicibacterium smegmatis; assay: Antimycobacterial activity against Mycobacterium smegmatis atR37 in liquid medium after 48 hrs by two-fold serial dilution method; format: functional; settings: atR37, 48 h; procedure, shortened: as §1
[15] = tested on: Mycolicibacterium smegmatis; assay: Antimycobacterial activity against Mycobacterium smegmatis atR40 in liquid medium after 48 hrs by two-fold serial dilution method; format: functional; settings: atR40, 48 h; procedure, shortened: as §1
[16] = tested on: Mycolicibacterium smegmatis; assay: Antimycobacterial activity against Mycobacterium smegmatis atR2 in liquid medium after 48 hrs by two-fold serial dilution method; format: functional; settings: atR2, 48 h; procedure, shortened: as §1
[17] = tested on: Mycolicibacterium smegmatis; assay: Antimycobacterial activity against Mycobacterium smegmatis atR8 assessed as decrease in drug resistance development at 200 nmol/disc after 2 to 3 days by paper disc method; format: functional, organism-based
Procedure, shortened: (§2)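 Drug-resistant M. smegmatis mc2 155 mutants, isolated on M290 agar with 3.5-4× MIC of compound and resistance re-confirmed, grown in Middlebrook 7H9 (OADC, 0.1% Tween-80, 0.4% glycerol) to OD600 1.2. Diluted 1:9:10 culture:water:M290 and poured as top layer on M290 agar. Impregnated paper discs applied; 37 °C for 2–3 days. Halos measured to nearest 1 mm; triplicates, mean ± SD versus control strain.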

[18] = tested on: Mycolicibacterium smegmatis; assay: Antimycobacterial activity against Mycobacterium smegmatis atR9 assessed as decrease in drug resistance development at 200 nmol/disc after 2 to 3 days by paper disc method; format: functional, organism-based; procedure, shortened: as §2
[19] = tested on: Mycolicibacterium smegmatis; assay: Antimycobacterial activity against Mycobacterium smegmatis atR10 assessed as decrease in drug resistance development at 200 nmol/disc after 2 to 3 days by paper disc method; format: functional, organism-based
Procedure, shortened: (§3)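 Mutant M. smegmatis strains were grown in Middlebrook 7H9/OADC/Tween/glycerol to OD600 1.2. Cultures were diluted 1:9:10 (culture:water:M290) and overlaid on M290 agar. Commercial or impregnated paper discs were applied and plates incubated 2–3 days at 37 °C. Inhibition halos were measured to 1 mm, run in triplicate, mean ± SD.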

[20] = tested on: Mycolicibacterium smegmatis; assay: Antimycobacterial activity against Mycobacterium smegmatis atR17 assessed as decrease in drug resistance development at 200 nmol/disc after 2 to 3 days by paper disc method; format: functional, organism-based; procedure, shortened: as §3
[21] = tested on: Mycolicibacterium smegmatis; assay: Antimycobacterial activity against Mycobacterium smegmatis atR33 assessed as decrease in drug resistance development at 10 ug/disc after 2 to 3 days by paper disc method; format: functional, organism-based; procedure, shortened: as §3
[22] = tested on: Mycolicibacterium smegmatis; assay: Antimycobacterial activity against Mycobacterium smegmatis atR37 assessed as decrease in drug resistance development at 10 ug/disc after 2 to 3 days by paper disc method; format: functional, organism-based; procedure, shortened: as §2
[23] = tested on: Mycolicibacterium smegmatis; assay: Antimycobacterial activity against Mycobacterium smegmatis atR9 assessed as decrease in drug resistance development at 10 ug/disc after 2 to 3 days by paper disc method; format: functional, organism-based; procedure, shortened: as §2
[24] = tested on: Mycolicibacterium smegmatis; assay: Antimycobacterial activity against Mycobacterium smegmatis atR10 assessed as decrease in drug resistance development at 10 ug/disc after 2 to 3 days by paper disc method; format: functional, organism-based; procedure, shortened: as §3
[25] = tested on: Mycolicibacterium smegmatis MC2 155; assay: Inhibition of STPK in Mycobacterium smegmatis MC2 155 expressing aminoglycoside phophotransferase-8 assessed as growth inhibition at 100 nmol/disk after 18 hrs in presence of kanamycin by paper disk method
[26] = tested on: Mycolicibacterium smegmatis; assay: Antimycobacterial activity against Mycobacterium smegmatis atR40 assessed as decrease in drug resistance development at 2 ug/disc after 2 to 3 days by paper disc method; format: functional, organism-based; procedure, shortened: as §2
[27] = tested on: Mycolicibacterium smegmatis; assay: Antimycobacterial activity against Mycobacterium smegmatis atR2 assessed as decrease in drug resistance development at 2 ug/disc after 2 to 3 days by paper disc method; format: functional, organism-based; procedure, shortened: as §3
[28] = tested on: Mycolicibacterium smegmatis; assay: Antimycobacterial activity against Mycobacterium smegmatis atR19 assessed as decrease in drug resistance development at 2 ug/disc after 2 to 3 days by paper disc method; format: functional, organism-based; procedure, shortened: as §3
[29] = tested on: Mycolicibacterium smegmatis; assay: Antimycobacterial activity against Mycobacterium smegmatis atR1 assessed as decrease in drug resistance development at 300 nmol/disc after 2 to 3 days by paper disc method; format: functional, organism-based; procedure, shortened: as §3
[30] = tested on: Mycolicibacterium smegmatis; assay: Antimycobacterial activity against Mycobacterium smegmatis atR2 assessed as decrease in drug resistance development at 300 nmol/disc after 2 to 3 days by paper disc method; format: functional, organism-based; procedure, shortened: as §3
[31] = tested on: Mycolicibacterium smegmatis; assay: Antimycobacterial activity against Mycobacterium smegmatis atR11 assessed as decrease in drug resistance development at 300 nmol/disc after 2 to 3 days by paper disc method; format: functional, organism-based; procedure, shortened: as §3
[32] = tested on: Mycolicibacterium smegmatis; assay: Antimycobacterial activity against Mycobacterium smegmatis atR8 assessed as decrease in drug resistance development at 300 nmol/disc after 2 to 3 days by paper disc method; format: functional, organism-based; procedure, shortened: as §2
[33] = tested on: Mycolicibacterium smegmatis; assay: Antimycobacterial activity against Mycobacterium smegmatis atR10 assessed as decrease in drug resistance development at 300 nmol/disc after 2 to 3 days by paper disc method; format: functional, organism-based; procedure, shortened: as §3
[34] = tested on: Mycolicibacterium smegmatis; assay: Antimycobacterial activity against Mycobacterium smegmatis atR14 assessed as decrease in drug resistance development at 300 nmol/disc after 2 to 3 days by paper disc method; format: functional, organism-based; procedure, shortened: as §3
[35] = tested on: Mycolicibacterium smegmatis; assay: Antimycobacterial activity against Mycobacterium smegmatis atR17 assessed as decrease in drug resistance development at 300 nmol/disc after 2 to 3 days by paper disc method; format: functional, organism-based; procedure, shortened: as §3
[36] = tested on: Mycolicibacterium smegmatis; assay: Antimycobacterial activity against Mycobacterium smegmatis atR19 assessed as decrease in drug resistance development at 300 nmol/disc after 2 to 3 days by paper disc method; format: functional, organism-based; procedure, shortened: as §3
[37] = tested on: Mycolicibacterium smegmatis; assay: Antimycobacterial activity against Mycobacterium smegmatis atR33 assessed as decrease in drug resistance development at 300 nmol/disc after 2 to 3 days by paper disc method; format: functional, organism-based; procedure, shortened: as §3
[38] = tested on: Mycolicibacterium smegmatis; assay: Antimycobacterial activity against Mycobacterium smegmatis atR37 assessed as decrease in drug resistance development at 300 nmol/disc after 2 to 3 days by paper disc method; format: functional, organism-based; procedure, shortened: as §2
[39] = tested on: Mycolicibacterium smegmatis; assay: Antimycobacterial activity against Mycobacterium smegmatis atR40 assessed as decrease in drug resistance development at 300 nmol/disc after 2 to 3 days by paper disc method; format: functional, organism-based; procedure, shortened: as §2

SMILES | MIC [2] [µM] | MIC [3] [µM] | MIC [4] [µM] | MIC [5] [µg/mL] | MIC [6] [µg/mL] | MIC [7] [µg/mL] | MIC [8] [µg/mL] | MIC [9] [µg/mL] | MIC [10] [µg/mL] | MIC [11] [µg/mL] | MIC [12] [µg/mL] | MIC [13] [µg/mL] | MIC [14] [µg/mL] | MIC [15] [µg/mL] | MIC [16] [µg/mL] | inhibition zone (IZ) [25] [mm] | other results
c1cn(-c2nnc3nccn3n2)cn1 | 134 (≈ 25 µg/mL) | 171 (≈ 32 µg/mL) | 134 (≈ 25 µg/mL) | 32 (≈ 171 µM) | 32 (≈ 171 µM) | 32 (≈ 171 µM) | 32 (≈ 171 µM) | 32 (≈ 171 µM) | 32 (≈ 171 µM) | 32 (≈ 171 µM) | 32 (≈ 171 µM) | 32 (≈ 171 µM) | 32 (≈ 171 µM) | 32 (≈ 171 µM) | 32 (≈ 171 µM) |  | inhibition zone (IZ) [1]: 12.8 mm; Activity [17]: inactive; Activity [18]: inactive; Activity [19]: inactive; Activity [20]: inactive
C[C@@H](O)[C@H]1C(=O)N2C(C(=O)O)=C(SCCNC=N)C[C@H]12 |  |  |  |  |  |  |  |  |  |  |  |  |  |  |  |  | Activity [21]: inactive; Activity [22]: inactive; Activity [23]: inactive; Activity [24]: inactive
COc1ccc(OC)c(Sc2cnc3nnc(-n4nc(C)cc4C)nn23)c1 |  |  |  |  |  |  |  |  |  |  |  |  |  |  |  | 9.3 | 
CC1COc2c(N3CCN(C)CC3)c(F)cc3c(=O)c(C(=O)O)cn1c23 (stereo not given) |  |  |  |  |  |  |  |  |  |  |  |  |  |  |  |  | Activity [26]: inactive; Activity [27]: inactive; Activity [28]: inactive
Cc1cc(C)n(-c2nnc3ncc(SCc4ccccc4)n3n2)n1 | 3 (≈ 1.01 µg/mL) | 94.8 (≈ 32 µg/mL) | 59.3 (≈ 20 µg/mL) | > 64 | > 64 | > 64 | > 64 | > 64 | > 64 | > 64 | > 64 | > 64 | > 64 | > 64 | > 64 | 13.7 | Activity [29]: inactive; Activity [30]: inactive; Activity [31]: inactive; Activity [32]: inactive; Activity [33]: inactive; Activity [34]: inactive; Activity [35]: inactive; Activity [36]: inactive; Activity [37]: inactive; Activity [38]: inactive; Activity [39]: inactive
